Experiments:
[1] = biological target: Cyclin-dependent kinase 1/cyclin B (Homo sapiens, UniProt P06493); assay: Inhibitory activity against cyclin-dependent kinase 1-cyclin B.; format: protein-complex assay
Outline: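 CDK1/cyclin B1 enzyme from starfish (Marthasterias glacialis) oocytes; kinase inhibition assayed by a method from earlier work.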

[2] = tested on: Cyclin-dependent kinase 1/cyclin B (starfish); assay: Inhibition of Cyclin-dependent kinase 1-cyclin B at 10 uM; conditions: Asteroidea
[3] = biological target: T1, Cyclin-dependent kinase 2/cyclin A (Homo sapiens) (UniProt P24941+P20248+P78396); assay: (§1) Inhibition of Cyclin-dependent kinase 2-Cyclin A3 at 10 uM; format: protein-complex assay
Outline: (§2)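 Human CDK2/cyclin A kinase inhibition assay run by an earlier-published method. Solubility limited the highest concentration that could be tested to 10 µM.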

[4] = biological target: T2, Cyclin-dependent kinase 2/cyclin A (Homo sapiens, UniProt P24941); assay: Inhibition of cyclin-dependent kinase 2-cyclin A3 (CDK2); format: protein-complex assay
[5] = biological target: Cyclin-dependent kinase 1/cyclin B (Homo sapiens) (UniProt P06493+P14635+Q8WWL7+O95067); assay: Inhibition of cyclin-dependent kinase 1/Cyclin B at 10 uM; format: protein-complex assay; conditions: Marthasterias glacialis
Outline: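 Starfish (Marthasterias glacialis) oocyte CDK1/cyclin B1 kinase inhibition assay run by an earlier-published method. Solubility limited the highest concentration that could be tested to 10 µM.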

[6] = biological target: T1, Cyclin-dependent kinase 2/cyclin A (Homo sapiens); assay: Inhibition of cyclin-dependent kinase 2/Cyclin A3 at 10 uM; format: protein-complex assay; outline: as §2
[7] = biological target: Cyclin-dependent kinase 1/cyclin B (starfish); assay: Inhibition of Cyclin-dependent kinase 1-cyclin B at 10 uM
[8] = biological target: T2, Cyclin-dependent kinase 2/cyclin A; assay: as §1; format: protein-complex assay; outline: as §2
[9] = biological target: Cyclin-dependent kinase 1/cyclin B (starfish); assay: Inhibition of Cyclin-dependent kinase 1-cyclin B at 100 uM
[10] = biological target: T2, Cyclin-dependent kinase 2/cyclin A; assay: Inhibition of Cyclin-dependent kinase 2-Cyclin A3 at 100 uM; format: protein-complex assay

SMILES	IC50 [1] [µM]	IC50 [4] [µM]	other results
CSc1cccc(Nc2nc(OCC3CCCCC3)c3nc[nH]c3n2)c1	2.4		
OCc1cccc(Nc2nc(OCC3CCCCC3)c3[nH]cnc3n2)c1	0.3		
CC[C@H](CO)Nc1nc(OCC2CCCCC2)c2[nH]cnc2n1			inhibition [2]: 43%; inhibition [3]: 62%
CN(C)S(=O)(=O)c1ccc(Nc2nc(OCC3CCCCC3)c3nc[nH]c3n2)cc1	0.077		
NS(=O)(=O)c1cccc(Nc2nc(OCC3CCCCC3)c3nc[nH]c3n2)c1	0.24		
OCCNc1nc(OCC2CCCCC2)c2[nH]cnc2n1	3.2	2.8	
COc1cccc(Nc2nc(OCC3CCCCC3)c3[nH]cnc3n2)c1	2.2		
CC(=O)c1ccc(Nc2nc(OCC3CCCCC3)c3[nH]cnc3n2)cc1	0.5		
NS(=O)(=O)c1ccc(CNc2nc(OCC3CCCCC3)c3[nH]cnc3n2)s1	5.7	5	
CNS(=O)(=O)c1ccc(Nc2nc(OCC3CCCCC3)c3nc[nH]c3n2)cc1	0.009		
CN(C)c1nc(OCC2CCCCC2)c2[nH]cnc2n1			inhibition [2]: 27%; inhibition [3]: 31%
COc1cc(Nc2nc(OCC3CCCCC3)c3[nH]cnc3n2)ccc1S(N)(=O)=O	0.103		
NC(=O)Cc1ccc(Nc2nc(OCC3CCCCC3)c3nc[nH]c3n2)cc1	0.14	0.13	
CCNc1nc(OCC2CCCCC2)c2[nH]cnc2n1	3.3	2.8	
CCc1cccc(Nc2nc(OCC3CCCCC3)c3[nH]cnc3n2)c1	37	52	inhibition [5]: 32%; inhibition [3]: 37%
CNc1nc(OCC2CCCCC2)c2[nH]cnc2n1	5.3	5	
CC(C)[C@H](CO)Nc1nc(OCC2CCCCC2)c2[nH]cnc2n1			inhibition [2]: 2%; inhibition [6]: 20%
CC[C@@H](CO)Nc1nc(OCC2CCCCC2)c2[nH]cnc2n1			inhibition [2]: 29%; inhibition [3]: 52%
C[S+]([O-])c1ccc(Nc2nc(OCC3CCCCC3)c3[nH]cnc3n2)cc1 (stereo unspecified)	0.2		
COC(=O)c1ccc(Nc2nc(OCC3CCCCC3)c3nc[nH]c3n2)cc1			IC50 [7]: 66 µM; IC50 [8]: 25 µM

SMILES	IC50 [1] [µM]	IC50 [4] [µM]	other results
Fc1nc(OCC2CCCCC2)c2[nH]cnc2n1			inhibition [2]: 7%; inhibition [3]: 4%
Fc1ccc(Nc2nc(OCC3CCCCC3)c3[nH]cnc3n2)cc1Cl			inhibition [2]: 73%; inhibition [3]: 68%
CC(C)Nc1nc(OCC2CCCCC2)c2[nH]cnc2n1	2	1.2	
Clc1nc(OCC2CCCCC2)c2[nH]cnc2n1			inhibition [2]: 6%; inhibition [3]: 5%
NS(=O)(=O)c1ccc(NNc2nc(OCC3CCCCC3)c3[nH]cnc3n2)cc1	8.9	4.3	
Clc1cc(Cl)cc(Nc2nc(OCC3CCCCC3)c3[nH]cnc3n2)c1	13	12	
CC(C)[C@@H](CO)Nc1nc(OCC2CCCCC2)c2[nH]cnc2n1			inhibition [2]: 1%; inhibition [3]: 19%
O=C(O)c1ccc(Nc2nc(OCC3CCCCC3)c3nc[nH]c3n2)cc1	1	0.8	
c1csc(CNc2nc(OCC3CCCCC3)c3[nH]cnc3n2)c1	0.7	1.7	
CNC(=O)c1ccc(Nc2nc(OCC3CCCCC3)c3nc[nH]c3n2)cc1	0.4	0.2	
COc1ccc(Nc2nc(OCC3CCCCC3)c3[nH]cnc3n2)cc1	0.79		
Brc1cccc(Nc2nc(OCC3CCCCC3)c3[nH]cnc3n2)c1	5.3		
N#CCc1ccc(Nc2nc(OCC3CCCCC3)c3[nH]cnc3n2)cc1	0.3		
CN(C)C(=O)c1ccc(Nc2nc(OCC3CCCCC3)c3[nH]cnc3n2)cc1	0.6		
CSc1ccc(Nc2nc(OCC3CCCCC3)c3[nH]cnc3n2)cc1			inhibition [2]: 10%; inhibition [3]: 18%
COc1ccc(Oc2nc(OCC3CCCCC3)c3[nH]cnc3n2)cc1			IC50 [9]: 10 µM; IC50 [10]: 42 µM
Fc1ccc(Nc2nc(OCC3CCCCC3)c3[nH]cnc3n2)cc1			inhibition [2]: 20%; inhibition [3]: 27%
Fc1cccc(Nc2nc(OCC3CCCCC3)c3[nH]cnc3n2)c1			inhibition [2]: 69%; inhibition [3]: 62%
c1ccc(Nc2nc(OCC3CCCCC3)c3nc[nH]c3n2)cc1	1.6		

Source: ChEMBL document CHEMBL1138832, “N2-substituted O6-cyclohexylmethylguanine derivatives: potent inhibitors of cyclin-dependent kinases 1 and 2” (J Med Chem, 2004)
